Experimental data taken from ChEMBL document CHEMBL2086346, “New artesunic acid homodimers: potent reversal agents of multidrug resistance in leukemia cells” (Bioorg Med Chem, 2012).

Tests used:
CCRF-CEM [1] = assay: Selectivity ratio of IC50 for human CEM/ADR5000 cells to IC50 for human CCRF-CEM cells; type: functional
[2] = Cytotoxicity against human CEM/ADR5000 by CCK-8 assay; type: functional
Outline: (§1)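 CCRF-CEM or P-glycoprotein-overexpressing CEM/ADR5000 leukemia cells in RPMI1640. CEM/ADR5000 maintained by treatment with 5000 ng/mL doxorubicin every other week for three days. Viability by CCK-8: reagent added, 3 h at 37 °C, absorbance 450 nm. IC50 from dose–response curves. At least two independent experiments, each with 6 parallel measurements (12 values per concentration), mean ± SEM.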

CCRF-CEM [3] = assay: Cytotoxicity against human CCRF-CEM cells by CCK-8 assay; type: functional, cell-based; outline: as §1

| Structure (SMILES) | Ratio IC50 (CCRF-CEM [1]) | IC50 [2] | IC50 (CCRF-CEM [3]) |
| --- | --- | --- | --- |
| C[C@H]1[C@H](OC(=O)CCC(=O)O)O[C@@H]2O[C@@]3(C)CC[C@H]4[C@H](C)CC[C@@H]1[C@@]24OO3 [ARTESUNATE] | 0.67 | 1200 nM | – |
| C[C@@H]1CC[C@H]2[C@@H](C)C(=O)O[C@@H]3O[C@@]4(C)CC[C@@H]1[C@]32OO4 [ARTEMISININ] | 0.73 | – | – |
| C[C@H]1[C@H](OC(=O)CCC(=O)NCc2cccc(CNC(=O)CCC(=O)O[C@@H]3O[C@@H]4O[C@@]5(C)CC[C@H]6[C@H](C)CC[C@@H]([C@H]3C)[C@@]46OO5)c2)O[C@@H]2O[C@@]3(C)CC[C@H]4[C@H](C)CC[C@@H]1[C@@]24OO3 | 0.94 | 1510 nM | 1600 nM |
| C[C@H]1[C@H](OC(=O)CCC(=O)NCCCCCCCCNC(=O)CCC(=O)O[C@@H]2O[C@@H]3O[C@@]4(C)CC[C@H]5[C@H](C)CC[C@@H]([C@H]2C)[C@@]35OO4)O[C@@H]2O[C@@]3(C)CC[C@H]4[C@H](C)CC[C@@H]1[C@@]24OO3 | 1.03 | 3040 nM | 2940 nM |
| COc1cccc2c1C(=O)c1c(O)c3c(c(O)c1C2=O)C[C@@](O)(C(=O)CO)C[C@@H]3O[C@H]1C[C@H](N)[C@H](O)[C@H](C)O1 [DOXORUBICIN] | >140 | > 5200 nM | 37 nM |
| C[C@H]1[C@H](OC(=O)CCC(=O)NCC(O)CNC(=O)CCC(=O)O[C@@H]2O[C@@H]3O[C@@]4(C)CC[C@H]5[C@H](C)CC[C@@H]([C@H]2C)[C@@]35OO4)O[C@@H]2O[C@@]3(C)CC[C@H]4[C@H](C)CC[C@@H]1[C@@]24OO3 (some centres not stated) | 0.56 | 1210 nM | 2160 nM |
| C[C@H]1[C@H](OC(=O)CCC(=O)NCCCNC(=O)CCC(=O)O[C@@H]2O[C@@H]3O[C@@]4(C)CC[C@H]5[C@H](C)CC[C@@H]([C@H]2C)[C@@]35OO4)O[C@@H]2O[C@@]3(C)CC[C@H]4[C@H](C)CC[C@@H]1[C@@]24OO3 | 0.17 | 200 nM | – |
